Data taken from ChEMBL document CHEMBL1128459, “Characterization of potent and selective antagonists at postsynaptic 5-HT1A receptors in a series of N4-substituted arylpiperazines” (J Med Chem, 1995).

Key:
[1] = biological target: T1, 5-hydroxytryptamine receptor 1A (Rattus norvegicus, UniProt P19327); experiment: Binding affinity at 5-hydroxytryptamine 1A receptor
T1 sequence (P19327 whole entry): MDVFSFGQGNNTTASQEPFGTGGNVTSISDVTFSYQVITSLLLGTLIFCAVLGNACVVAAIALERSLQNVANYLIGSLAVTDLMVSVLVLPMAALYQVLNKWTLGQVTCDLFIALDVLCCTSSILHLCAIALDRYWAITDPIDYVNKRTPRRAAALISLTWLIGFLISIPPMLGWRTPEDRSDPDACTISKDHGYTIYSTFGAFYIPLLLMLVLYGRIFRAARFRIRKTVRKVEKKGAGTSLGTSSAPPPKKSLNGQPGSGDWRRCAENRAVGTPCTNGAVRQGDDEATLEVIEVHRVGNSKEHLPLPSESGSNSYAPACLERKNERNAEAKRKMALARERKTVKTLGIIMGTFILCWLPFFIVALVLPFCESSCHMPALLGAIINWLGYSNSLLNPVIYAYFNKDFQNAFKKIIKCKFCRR
How it was run: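 Rat hippocampal membranes (1/100 wt/vol) in 50 mM Tris pH 7.7 with 4 mM CaCl2, 0.1% ascorbic acid and pargyline. Membranes were spun at 25000g, preincubated 30 min at 37 °C and respun, then incubated with 0.4 nM [3H]-8-OH-DPAT for 30 min at 25 °C. 5-HT defined nonspecific binding, and samples were filtered on PEI-soaked GF/B. IC50 came from regression; pKi = −log[IC50/(1+[L]/Kd)].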

[2] = biological target: 5-hydroxytryptamine receptor 1B (Rattus norvegicus, UniProt P28564); experiment: Binding affinity at 5-hydroxytryptamine 1B receptor
5-hydroxytryptamine receptor 1B, sequence (P28564 whole entry): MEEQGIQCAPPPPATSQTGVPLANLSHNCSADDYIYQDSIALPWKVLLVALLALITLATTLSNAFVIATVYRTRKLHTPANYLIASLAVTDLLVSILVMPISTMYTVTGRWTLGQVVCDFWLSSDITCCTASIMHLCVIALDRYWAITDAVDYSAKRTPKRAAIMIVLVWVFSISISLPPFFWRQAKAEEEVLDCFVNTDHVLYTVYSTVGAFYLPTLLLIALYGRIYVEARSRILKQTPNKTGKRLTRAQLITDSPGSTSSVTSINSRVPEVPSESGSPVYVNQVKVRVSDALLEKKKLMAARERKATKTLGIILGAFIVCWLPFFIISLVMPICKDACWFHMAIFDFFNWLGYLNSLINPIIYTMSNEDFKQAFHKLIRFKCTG
How it was run: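 Rat frontal cortex membranes (1/40 wt/vol) were homogenized in 50 mM Tris pH 7.7 with pargyline, 4 mM CaCl2 and 0.1% ascorbic acid, then preincubated for 30 min at 37 °C. Labelled with 2.0 nM [3H]-5-HT, with 100 nM 8-OH-DPAT and 100 nM mesulergine masking 5-HT1A/5-HT2A sites; 5-CT defined nonspecific binding.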

[3] = biological target: D(2) dopamine receptor (Rattus norvegicus) (UniProt P61169); experiment: Inhibitory activity against methyl-phenidate-induced gnawing at dopamine D2 receptor in rat
D(2) dopamine receptor (Rattus norvegicus), sequence (P61169 whole entry): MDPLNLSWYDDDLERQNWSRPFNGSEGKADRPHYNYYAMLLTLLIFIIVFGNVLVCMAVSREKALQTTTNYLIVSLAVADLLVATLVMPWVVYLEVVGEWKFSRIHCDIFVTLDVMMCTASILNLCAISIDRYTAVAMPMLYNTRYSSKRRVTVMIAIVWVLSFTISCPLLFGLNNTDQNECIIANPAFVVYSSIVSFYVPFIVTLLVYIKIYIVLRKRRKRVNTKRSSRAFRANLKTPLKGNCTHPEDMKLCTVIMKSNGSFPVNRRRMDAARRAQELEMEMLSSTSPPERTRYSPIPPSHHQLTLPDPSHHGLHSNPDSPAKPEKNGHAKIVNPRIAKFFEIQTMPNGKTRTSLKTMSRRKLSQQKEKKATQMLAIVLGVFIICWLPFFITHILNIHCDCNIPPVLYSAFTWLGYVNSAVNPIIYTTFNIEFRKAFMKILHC
How it was run: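 Male Wistar rats (200-220 g) received the test drug sc in water (1.0 mL/kg), then methylphenidate 40.0 mg/kg ip 30 min later. Observation began 30 min after that. Gnawing bouts were counted in 10 s per minute (maximum 10) by a blinded observer.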

[4] = system: Rattus norvegicus; experiment: Compound after subcutaneous administration was evaluated for antagonist activity against hypothermia induced by 8-hydroxy -DPAT in rat; assay type: functional; conditions: sc, read-out: ID50 (the source's name)
How it was run: (§1)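 Male Wistar rats (200-220 g) had rectal temperature taken, then received the test drug sc in distilled water (1.0 mL/kg). After 30 min they got 8-OH-DPAT 0.16 mg/kg sc, and temperature was remeasured 30 min later. Change from basal was scored.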

[5] = system: Rattus norvegicus; experiment: Minimum effective agonist dose administered subcutaneously; assay type: functional; conditions: sc, read-out: MED
How it was run: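 Male Wistar rats (200-220 g) were given the test drug alone sc in water (1.0 mL/kg), with vehicle reinjected at 30 min. Rectal temperature change from basal was measured 60 min after the first injection. MED for hypothermia was set against vehicle by ANOVA with Dunnett's test, P < 0.05.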

[6] = system: Rattus norvegicus; experiment: Minimum effective antagonist dose administered subcutaneously; assay type: functional; conditions: sc, read-out: MED; how it was run: as §1
[7] = species: Rattus norvegicus; experiment: Maximum agonist effect (% effect) expressed relative to 8-hydroxy-DPAT (100%); assay type: functional
How it was run: (§2)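 In the rat rectal-temperature model (sc dosing, 8-OH-DPAT 0.16 mg/kg sc for antagonism), the maximal percentage of induced hypothermia (agonist) and of block of 8-OH-DPAT hypothermia (antagonist) was recorded. Each value is given with the dose at which it was reached.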

[8] = species: Rattus norvegicus; experiment: Maximum antagonist effect (% effect) expressed relative to 8-hydroxy-DPAT (100%); assay type: functional; how it was run: as §2
[9] = Ratio of MED (agonist) to that of MED (antagonist) values.; assay type: functional
How it was run: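 The MED for inducing hypothermia alone was divided by the MED for blocking 8-OH-DPAT (0.16 mg/kg sc) hypothermia. Both MEDs came from sc dosing in male Wistar rats and were tested against vehicle by ANOVA with Dunnett's test, P < 0.05.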

[10] = biological target: D(2) dopamine receptor (Rattus norvegicus, UniProt P61169); experiment: In vitro binding affinity towards dopamine D2 receptor in rat striatum was determined using [3H]-spiperone as radioligand; assay type: tissue-based
D(2) dopamine receptor, sequence (P61169 whole entry): as above
How it was run: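 Rat striatal membranes (1/300 wt/vol), no preincubation, in 50 mM Tris pH 7.4 with CaCl2, ascorbic acid, 5 mM KCl, 1 mM MgCl2 and 120 mM NaCl. Ligand 0.2 nM [3H]spiperone, with 100 nM ketanserin masking 5-HT2A sites; raclopride defined nonspecific binding. Incubation 30 min at 37 °C, then filtration. pKi derived from regression-based IC50.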

[11] = biological target: Serotonin 1a (5-HT1a) receptor/Adrenergic receptor alpha-1 (Rattus norvegicus) (UniProt P15823+P23944+P43140+P19327); experiment: Ki ratio measured as the Ki values of alpha-1 adrenergic receptor to that of 5-hydroxytryptamine 1A receptor; assay type: protein assay
[12] = biological target: T2, Adrenergic receptor alpha-1 (Rattus norvegicus, UniProt P15823+P23944+P43140); experiment: In vitro binding affinity towards Alpha-1 adrenergic receptor in rat cortex was determined using [3H]prazosin as radioligand
T2 sequence (P15823 whole entry): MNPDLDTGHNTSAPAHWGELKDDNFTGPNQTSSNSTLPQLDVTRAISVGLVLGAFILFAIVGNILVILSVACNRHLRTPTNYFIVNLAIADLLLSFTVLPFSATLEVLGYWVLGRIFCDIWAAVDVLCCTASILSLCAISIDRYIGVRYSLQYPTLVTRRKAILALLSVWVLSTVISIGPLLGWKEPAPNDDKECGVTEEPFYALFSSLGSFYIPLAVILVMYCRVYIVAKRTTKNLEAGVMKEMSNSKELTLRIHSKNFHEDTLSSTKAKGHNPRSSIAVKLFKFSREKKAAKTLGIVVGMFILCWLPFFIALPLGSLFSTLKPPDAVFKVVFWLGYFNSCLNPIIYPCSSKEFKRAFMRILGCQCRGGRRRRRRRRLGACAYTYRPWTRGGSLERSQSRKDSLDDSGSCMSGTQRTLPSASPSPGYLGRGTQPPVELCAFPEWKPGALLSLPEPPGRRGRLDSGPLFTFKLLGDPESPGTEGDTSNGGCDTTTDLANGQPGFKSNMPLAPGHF
T2 sequence (P23944 whole entry): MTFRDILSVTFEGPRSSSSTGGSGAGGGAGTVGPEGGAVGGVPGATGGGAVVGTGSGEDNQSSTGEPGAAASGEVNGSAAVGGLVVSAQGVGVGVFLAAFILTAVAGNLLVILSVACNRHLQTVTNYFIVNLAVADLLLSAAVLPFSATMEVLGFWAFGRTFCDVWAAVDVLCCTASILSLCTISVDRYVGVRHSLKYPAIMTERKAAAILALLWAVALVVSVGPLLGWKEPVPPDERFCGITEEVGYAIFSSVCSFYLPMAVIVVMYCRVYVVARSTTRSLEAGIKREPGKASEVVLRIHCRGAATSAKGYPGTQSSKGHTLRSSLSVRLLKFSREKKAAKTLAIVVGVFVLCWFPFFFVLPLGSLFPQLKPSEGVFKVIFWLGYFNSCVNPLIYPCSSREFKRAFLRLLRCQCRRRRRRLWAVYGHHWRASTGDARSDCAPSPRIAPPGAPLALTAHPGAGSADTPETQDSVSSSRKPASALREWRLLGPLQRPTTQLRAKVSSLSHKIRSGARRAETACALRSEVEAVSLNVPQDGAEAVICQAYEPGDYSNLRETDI
T2 sequence (P43140 whole entry): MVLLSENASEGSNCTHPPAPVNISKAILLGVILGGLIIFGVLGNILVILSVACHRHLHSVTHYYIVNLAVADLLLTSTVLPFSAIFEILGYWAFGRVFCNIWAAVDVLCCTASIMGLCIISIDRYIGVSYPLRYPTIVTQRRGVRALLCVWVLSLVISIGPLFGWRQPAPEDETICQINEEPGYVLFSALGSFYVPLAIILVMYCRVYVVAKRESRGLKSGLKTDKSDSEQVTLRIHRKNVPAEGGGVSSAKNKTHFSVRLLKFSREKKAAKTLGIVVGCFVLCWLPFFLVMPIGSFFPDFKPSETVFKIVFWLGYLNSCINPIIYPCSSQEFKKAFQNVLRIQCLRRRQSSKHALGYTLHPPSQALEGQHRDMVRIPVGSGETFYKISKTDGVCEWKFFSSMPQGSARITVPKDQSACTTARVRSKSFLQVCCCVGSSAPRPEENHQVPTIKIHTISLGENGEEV
How it was run: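 Rat frontal cortex membranes (1/80 wt/vol), no preincubation, in 50 mM Tris pH 7.6 with 4 mM CaCl2 and 0.1% ascorbic acid. Ligand 0.2 nM [3H]prazosin, with phentolamine for nonspecific binding. Incubation 60 min at 25 °C, then filtration. IC50 obtained by regression and converted to pKi with radioligand Kd from saturation experiments.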

[13] = biological target: D(2) dopamine receptor (Rattus norvegicus) (UniProt P61169)

**Q.** What does the source list for `Clc1cccc2c1CC2CN1CCN(c2cccc3c2OCCO3)CC1` (stereo unspecified)?
**A.** Ki [1]: 3.98 nM; Ki [2]: 550 nM; ID50 [3]: > 40 mg/kg; ED50 [4]: 0.8 mg/kg; minimal effective dose [5]: 40 mg/kg; minimal effective dose [6]: 0.63 mg/kg; Max effect [7]: 0%; Max effect [8]: 100%; Ratio [9]: 63.5

**Q.** For `Clc1cccc2c1CC2CCN1CCN(c2cccc3c2OCCO3)CC1` (stereo unspecified), which Ki [1] is on record?
**A.** 2.24 nM

**Q.** And the Ki [2]?
**A.** 708 nM

**Q.** What about the Ki [10] of the same molecule?
**A.** 60.3 nM

**Q.** What about the ED50 [4] of the same molecule?
**A.** 1.13 mg/kg

**Q.** What about the minimal effective dose [5] of the same molecule?
**A.** 40 mg/kg

**Q.** And the minimal effective dose [6]?
**A.** 1.25 mg/kg

**Q.** And the Max effect [7]?
**A.** 52%

**Q.** What about the Max effect [8] of the same molecule?
**A.** 96%

**Q.** What about the Ratio [9] of the same molecule?
**A.** 32

**Q.** And the Ki ratio [11]?
**A.** 28.8

**Q.** And the “Log Ki” value [12]?
**A.** -7.19

**Q.** And the ID50 [13]?
**A.** > 40 mg/kg
